From article PMC5469400 (Drug Metabolism and Disposition, 2017)
pIC50: −log10 of the molar value.

What was measured:
[1] = DCF clearance / PK in the LiverChip, one-compartment model; format: in vitro ADME; details: human
[2] = system: coculture of hepatocytes and Kupffer cells (10:1); assay: Extrapolation of in vitro DCF clearance to predicted hepatic clearance; format: in vitro ADME, human
[3] = system: primary hepatocyte–Kupffer cell cocultures; assay: WST-1 cell viability in the LiverChip, repeat dosing; format: cell-based; details: Homo sapiens, read-out: IC50 (cell viability, WST-1)
In short: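 Perfused LiverChip cocultures of cryopreserved primary human hepatocytes and Kupffer cells (10:1, 600,000 cells/well; post-thaw viability >85%). Test compound in DMSO (0.5% v/v final) dosed from day 5. Medium and fresh compound replaced every 48 h. Viability measured by WST-1; mean of two replicates.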

[4] = system: primary human hepatocyte and Kupffer cell cocultures; assay: LDH release in the LiverChip; format: cell-based
In short: (§1)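 Cryopreserved primary human hepatocytes and Kupffer cells (10:1, 600,000 cells/well) were cocultured in perfused LiverChip scaffolds (1.0 µl/s), with hydrocortisone-containing (100 nM) WEM from day 3. Test compound in DMSO (0.5% v/v final) was given from day 5 and redosed at each 48-hour medium change, ±LPS 1 µg/ml. Medium was sampled 48 hours after each dose for albumin (ELISA) and LDH activity; n = 3, S.D.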

[5] = system: primary human hepatocyte and Kupffer cell cocultures; assay: Albumin secretion; format: cell-based; details: high DCF concentrations (>50×), measured 48 hours after each dose
In short: as §1

[6] = system: bile acid production in 3D liver coculture; assay: Bile acids in culture medium by LC-MS; format: cell-based, human; details: for level of GCA after 48 h / level of cholic acid after 48 h / level of glycochenodeoxycholic acid 3-glucuronide after 48 h / level of glycochenodeoxycholic acid after 48 h / level of taurocholic acid after 48 h: 0 μM DCF = 100, relative EIC
In short: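 Perfused LiverChip cocultures of cryopreserved primary human hepatocytes and Kupffer cells (10:1, 600,000 cells/well) in WEM with 100 nM hydrocortisone. Test compound in DMSO (0.5% v/v final) or LPS 1 µg/ml added from day 5, refreshed at 48 h medium changes. d5-GCA internal standard added before extraction. Bile acids in medium at 48 h by accurate MS peak area (EIC%) relative to vehicle = 100. Mean of two technical replicates.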

[7] = system: proteins in hepatocyte-Kupffer cell coculture medium; assay: Shotgun proteomics of secreted proteins, spectral counting; format: cell-based, human; details: 440 μM DCF
In short: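 Perfused hepatocyte–Kupffer cell coculture medium was collected from control and 440 μM test compound cultures on days 5 and 7 and depleted of albumin. Proteins were taken up in 8 M urea/50 mM ABC with ProteaseMAX, reduced with DTT (56°C, 30 min) and alkylated with IAA (30 min, room temperature, dark). Fractions were cleaned on C18, analysed by shotgun LC-MS/MS and quantified by spectral counting.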

[8] = system: acute phase proteins (APPs); assay: iTRAQ 8plex quantitation of acute phase proteins in conditioned medium; format: cell-based, human; details: day 7; normalized to untreated control; drug 440 μM DCF, LPS 1 µg/ml
In short: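 Day 7 conditioned medium from perfused human hepatocyte–Kupffer cell cocultures treated with test compound (440 μM), LPS (1 µg/ml) or both. Albumin depleted; 100 μg protein reduced (2 mM TCEP, 37°C, 30 min), blocked (10 mM MMTS, 1 h) and trypsin-digested (1:40 w/w, 37°C overnight). Peptides iTRAQ-8plex labelled (3 h, RT), then C18-cleaned. Values are ln2 ratios versus untreated control (combined treatment versus LPS).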

[9] = wells in the absence of cells, concentration monitored over 24 hours
[10] = cited from earlier work

Molecule: O=C(O)Cc1ccccc1Nc1c(Cl)cccc1Cl [DCF, diclofenac]
- half-life at 4.4 µM [1]: 14.6 h
- underprediction of predicted CLh versus in vivo plasma clearance [2]: < 7 fold
- pIC50 [3]: 3.64
- LDH release ([4]; high DCF concentrations (>50×), measured 48 hours after each dose): became more pronounced after the second dose
- albumin secretion [5]: declined after a single dose
- DCF-induced toxicity as assessed by suppression of GCA production ([6]; 0, 44, 110, 220 and 440 µM DCF): continuous dose-response relationship
- level of GCA after 48 h ([6]; 110 μM DCF): 57%
- level of cholic acid after 48 h ([6]; 110 μM DCF): 66%
- level of glycochenodeoxycholic acid 3-glucuronide after 48 h ([6]; 110 μM DCF): 69%
- level of glycochenodeoxycholic acid after 48 h ([6]; 110 μM DCF): 50%
- level of taurocholic acid after 48 h ([6]; 110 μM DCF): 77%
- level of GCA after 48 h ([6]; 440 μM DCF): 2%
- level of cholic acid after 48 h ([6]; 440 μM DCF): 12%
- level of glycochenodeoxycholic acid 3-glucuronide after 48 h ([6]; 440 μM DCF): 14%
- level of glycochenodeoxycholic acid after 48 h ([6]; 440 μM DCF): 15%
- level of taurocholic acid after 48 h ([6]; 440 μM DCF): 10%
- number of proteins different between control and DCF-treated samples ([7]; day 5): 13 proteins
- number of additional proteins elevated, not identified in the control ([7]; day 7): 68 proteins
- ln2 iTRAQ value, Haptoglobin [8]: 0.5
- ln2 iTRAQ value, α1 antiproteinase [8]: 1.0
- ln2 iTRAQ value, α2 macroglobulin [8]: −1.0
- binding to the LiverChip components [9]: no detectable binding
- in vivo plasma clearance ([10]; human, ref http://www.capkr.man.ac.uk): 3.8 ml/min per kilogram
- Cmax ([10]; recommended dose of DCF in humans): 4.4 µM

Molecule: lipopolysaccharide [LPS]
- effect of LPS codosing on toxicity profile of DCF ([4]; gross markers of functionality and cell death, LPS 1 µg/ml): does not significantly change the toxicity profile
- effect of LPS together with DCF on drug toxicity (bile acid production) ([6]; LPS alone, DCF, LPS plus DCF): synergistic effect
- ln2 iTRAQ value, Amyloid β A4 protein isoform b [8]: −1.7
- ln2 iTRAQ value, Angiotensinogen [8]: 3.7
- ln2 iTRAQ value, Ceruloplasmin [8]: 3.8
- ln2 iTRAQ value, Complement component C3 [8]: 5.1
- ln2 iTRAQ value, Haptoglobin [8]: 3.8
- ln2 iTRAQ value, Hypothetical protein [8]: 3.9
- ln2 iTRAQ value, Leucine-rich α2-glycoprotein [8]: 2.8
- ln2 iTRAQ value, Liver carboxylesterase 1 isoform a [8]: 2.4
- ln2 iTRAQ value, Retinol binding protein 4 [8]: 5.0
- ln2 iTRAQ value, Serum albumin [8]: 3.9
- ln2 iTRAQ value, Transferrin [8]: 3.0
- ln2 iTRAQ value, Transthyretin [8]: 1.3
- ln2 iTRAQ value, Vitamin D binding protein [8]: 2.1
- ln2 iTRAQ value, α1-acid glycoprotein 1 [8]: 7.0
- ln2 iTRAQ value, α1-acid glycoprotein 2 [8]: 5.0
- ln2 iTRAQ value, α1-antitrypsin [8]: 4.2
- ln2 iTRAQ value, α1 antiproteinase [8]: 4.2
- ln2 iTRAQ value, α2-HS glycoprotein [8]: 1.5
